FXIa inh: factor XIa (human) inhibition | actives 0.14% (n = 220,000) | AID 798 | P03951 | purified FXIa, Boc-Glu-Ala-Arg-AMC fluorogenic substrate | inhibition, % at 5 µM;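 active = inhibition of at least 40%; inactive = inhibition below 40%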;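 also: fluorescence of freed AMC excited at 355 nm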
Thrombin inh: thrombin (human) inhibition | alpha-thrombin, Boc-VPR-AMC fluorogenic substrate cleavage | AID 1046 | inhibition, % at 5 µM | P00734 | actives 0.26% (n = 220,000);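 active = inhibition at or above 40%; inactive = inhibition below 40%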
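Test system: human alpha-thrombin protein / Dosing: one concentration per compound, 5 µM, with 0.2% DMSO / Medium: pH 7.5 Tris-saline with Tween 20 / Benchmarks: no-compound enzyme wells and no-enzyme blanks / Read-out basis: percent inhibition of thrombin substrate cleavage / Timing: reaction at room temperature / Measured by: fluorescence, ex 355 nm, em 460 nm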
FXIIa inh: factor XIIa (human) inhibition. P00748. purified FXIIa, Boc-QGR-AMC fluorogenic substrate, 2 h. inhibition, % at 5 µM. actives 0.3% (n = 220,000); in the data active = inhibition above about 40%
Target sequence (P00748 20-372 limits assumed): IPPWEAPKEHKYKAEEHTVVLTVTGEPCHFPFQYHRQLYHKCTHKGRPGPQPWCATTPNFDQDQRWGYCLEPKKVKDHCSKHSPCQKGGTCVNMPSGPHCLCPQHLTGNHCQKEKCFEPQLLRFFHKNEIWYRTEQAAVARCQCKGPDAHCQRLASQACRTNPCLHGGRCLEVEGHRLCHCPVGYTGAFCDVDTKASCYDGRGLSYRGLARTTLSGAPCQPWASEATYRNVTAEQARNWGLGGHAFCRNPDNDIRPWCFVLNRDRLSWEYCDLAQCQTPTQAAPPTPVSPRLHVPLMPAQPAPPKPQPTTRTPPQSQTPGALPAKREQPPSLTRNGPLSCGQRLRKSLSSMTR
Target sequence (P00748 373-615 limits assumed): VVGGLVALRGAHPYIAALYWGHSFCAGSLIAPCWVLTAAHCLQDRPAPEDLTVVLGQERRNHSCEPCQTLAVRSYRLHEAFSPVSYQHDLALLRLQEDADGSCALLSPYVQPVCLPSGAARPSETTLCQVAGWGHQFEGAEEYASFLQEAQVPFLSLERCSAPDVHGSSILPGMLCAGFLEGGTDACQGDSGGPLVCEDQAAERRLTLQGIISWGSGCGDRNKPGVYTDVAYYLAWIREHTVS
KLK5 inh: kallikrein 5 (human) inhibition. inhibition, % at 5 µM. Q9Y337. actives 0.59% (n = 210,000). recombinant hK5, fluorogenic AMC substrate cleavage;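 active = inhibition of 40% or more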
m-calpain inh: inhibitors of pig calpain II. inhibition, % at 16 µM. actives 0.37% (n = 220,000). purified calpain II, fluorogenic peptide substrate, 30 min. AID 1236;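 active = inhibition above about 50%, limit read from the data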
A number is an active result; . = inactive; / = no result shown; ! = not active in a repeat. Rows were chosen to be rich in hits. Some 1.4% of all compounds tested hit in one or more screens of this group.

SMILES | FXIa inh | Thrombin inh | FXIIa inh | KLK5 inh | m-calpain inh
O=c1ccc(Cl)n[nH]1 | . | . | . | . | .
O=C(CSc1nccc(=O)[nH]1)c1cc2ccccc2o1 | . | . | . | 46 | .
CCCCN1CNC(=S)N(Cc2ccccc2)C1 | . | . | . | . | .
O=C(COC(=O)CCc1nc2ccccc2c(=O)[nH]1)Nc1ccc(Cl)cn1 | 105 | . | . | 43 | .
CCn1c(SCc2ccc(F)cc2)nnc1C1CCN(S(=O)(=O)c2ccc(OC)cc2)CC1 | . | . | . | . | 59
CCc1ccc(N2CC(C(=O)Nc3ccccc3F)CC2=O)cc1 (centres undefined) | . | 104.0 | . | 87.5 | .
Nc1nc(-c2ccc(Cl)cc2)cc(C(F)(F)F)n1 | . | . | . | 41.9 | .
O=C(COC(=O)CCc1nc2ccccc2c(=O)[nH]1)Nc1ccccc1Cl | . | . | . | . | .
COC(=O)C1=C(C)N(Cc2ccco2)C(=O)N[C@H]1c1ccc(Br)cc1 | . | . | . | . | .
Cc1onc(-c2c(F)cccc2Cl)c1-c1nnc(-c2ccc(C(F)(F)F)cc2)o1 | . | . | 57 | . | .
CCOc1ccc(CCNC(=O)C(CCC(N)=O)NC(=O)OCc2ccccc2)cc1OCC (centres undefined) | . | . | . | . | .
O=C(COC(=O)c1cc(Br)ccc1O)Nc1cc(S(=O)(=O)N2CCCC2)ccc1Cl | . | 45 | . | . | .
C=C(C)CC(Nc1ccc(OC)cc1)c1ccco1 (centres undefined) | . | . | . | . | .
CCC(CO)n1c(SCc2cc(=O)oc3cc(C)ccc23)nc2ccccc2c1=O (centres undefined) | . | . | 41.6 | . | .
Cn1c(SCC(=O)NNC(=S)Nc2ccccc2)nnc1-c1ccncc1 | . | 50.2 | . | . | .
COc1cccc(-c2nc3ccccc3c(=O)o2)c1 | . | 64.8 | . | . | .
COCCCn1c(=O)/c(=C\c2ccccc2OC(C)C)s/c1=C(/C#N)C(=O)Nc1ccc(C(=O)O)cc1 | . | . | 49 | . | .
CC(NC(=O)c1cc(S(=O)(=O)N(C)C)ccc1N1CCCC1)C1CC2CCC1C2 (centres undefined) | . | . | . | . | .
COC(=O)CNC(=O)c1sc2ncn(CC(=O)Nc3ccc(C)c(Cl)c3)c(=O)c2c1C | . | . | . | . | 52
O=C(CCN1C(=O)C2C3C=CC(C3)C2C1=O)NC1CCCc2ccccc21 (centres undefined) | . | . | . | 53.4 | .
CC(C)(C)c1ccc(OCC(=O)N2CCCCCC2)c(Br)c1 | . | . | . | . | .
CC(C)C[C@H](NC(=O)c1[nH]cnc1C(=O)N[C@@H](Cc1ccccc1)C(=O)OC(C)(C)C)C(=O)OC(C)(C)C | . | . | . | . | .
O=C(O)Cn1c(SCc2ccccc2)nc2ccccc21 | . | . | . | . | .
O=C(Nc1nc(-c2ccc(Cl)s2)cs1)c1cccs1 | 91 | . | 73 | . | .
CCc1cc2c(SCC(=O)N(C)C3CCS(=O)(=O)C3)ncnc2s1 (centres undefined) | 51 | . | . | . | .
SMILES | FXIa inh | Thrombin inh | FXIIa inh | KLK5 inh | m-calpain inh
COc1cc(OC)cc(-c2nc3ccccc3c(=O)o2)c1 | . | . | . | . | .
CSc1ccc(/C=C(\C#N)C(=O)Nc2cccc(C)c2)cc1 | . | . | . | . | .
COc1ccccc1C(=O)OCc1nc(N)nc(Nc2ccccc2C)n1 | . | . | . | . | .
O=C(Nc1cccc2ccccc12)/C(Cl)=C/c1ccccc1 | . | . | . | . | 58
COCCNC(=O)c1sc2ncn(CC(=O)Nc3ccc(C)c(Cl)c3)c(=O)c2c1C | . | . | . | . | .
CSc1ccccc1C(=O)NCc1ccc(C)cc1 | . | . | . | . | .
CNC(=S)N1CCC(NC(=O)c2ccco2)CC1 | 44.0 | . | . | . | .
CCNc1nc(NCC)n2c(SC(C(=O)Nc3cc(C)ccc3OC)c3ccccc3)nnc2n1 (centres undefined) | . | . | . | . | .
CN(C)CCCNS(=O)(=O)c1ccc(Cl)s1 | . | . | . | . | .
CN1CCN(S(=O)(=O)Cc2ccc(Cl)cc2)CC1 | 41 | . | . | 70 | .
CS(=O)(=O)N(CC(=O)NCc1ccco1)c1ccc(OCc2ccccc2)cc1 | . | . | . | . | .
Cc1csc(NC(=O)C(CC(C)C)NS(=O)(=O)c2ccc3c(c2)oc(=O)n3C)n1 (centres undefined) | . | . | 107 | 55 | .
COc1ccc(Br)cc1C(=O)Nc1cc(C)cc(C)c1 | . | . | . | . | .
Cc1ccccc1NC(=S)NCCC(c1ccccc1)c1ccccc1 | . | . | . | . | 78
COC(=O)C(NC(=O)c1ccccc1)(Nc1nc(C)cs1)C(F)(F)F (centres undefined) | . | . | . | . | .
O=C(NCCNC(=O)c1cc(OCC(F)(F)F)ccc1OCC(F)(F)F)Nc1ccc(OC(F)(F)F)cc1 | . | . | . | 49 | .
CCOC(=O)C1(Cc2ccccc2Cl)CCN(Cc2csc(C(C)=O)c2)CC1 | . | . | . | . | .
O=C(NCCNC(=O)c1cc(OCC(F)(F)F)ccc1OCC(F)(F)F)Nc1ccc(Cl)cc1 | . | . | . | . | .
COC(=O)c1ccccc1NC(=O)c1cc2nc(C3CC3)cc(C(F)(F)F)n2n1 | . | . | . | . | .
Fc1cccc(C2NC(=S)NC3=C2N2CCC3CC2)c1 (centres undefined) | . | . | . | . | .
CCOc1ccc(OCC)c(NC(=O)CCS(=O)(=O)c2ccc(Br)s2)c1 | . | 43 | . | . | .
COc1cc(NC(=O)c2nccnc2C(=O)O)cc(OC)c1 | . | . | . | 122.0 | .
N/C(=N\c1nc2ccccc2o1)NC(=O)c1ccccc1NC(=O)c1ccccc1 | . | 52.1 | . | . | .
CCc1oc2ccccc2c1C(=O)c1cc(Br)c(O)c(Br)c1 | . | . | . | . | 55!
O=C(CN1CCOCC1)Nc1cccc(S(=O)(=O)N2CCCCCC2)c1 | . | / | . | . | .
SMILES | FXIa inh | Thrombin inh | FXIIa inh | KLK5 inh | m-calpain inh
O=C(CSc1ncn[nH]1)c1cc2ccccc2o1 | . | . | . | . | .
Cc1c(N=C/C=C2\N(C)c3ccccc3C2(C)C)c(=O)n(-c2ccccc2)n1C | . | . | . | . | .
Cc1ccc(NC(=O)CC2=NC(=O)C(CC(=O)Nc3ccccc3C)S2)cc1 (centres undefined) | . | . | . | . | .
COC(=O)c1sccc1NC(=O)/C=C/c1c(Cl)cccc1Cl | . | . | 40 | . | .
CC(C)Sc1nc2c([nH]c3ccccc32)c(=O)n1C | . | . | . | . | 82
COc1ccccc1NC(=O)c1coc(=O)c(Br)c1 | . | . | . | . | .
O=C(Nc1ccc(Nc2ccccc2)cc1)c1ccc(Br)o1 | . | . | . | . | .
COC(=O)c1c(NC(=O)COC(=O)Cn2cnc3ccccc32)sc(C)c1C | 44 | . | . | . | .
COCCNC(=O)CC(NS(=O)(=O)c1ccc(C)cc1)c1ccco1 (centres undefined) | . | . | 52 | 46 | .
